Results published in ChEMBL document CHEMBL4052595, “Application of Residual Dipolar Couplings and Selective Quantitative NOE to Establish the Structures of Tetranortriterpenoids from Xylocarpus rumphii” (J Nat Prod, 2017).
Activity calls are given as the source filed them.

What was measured:
Type in all cases: functional, cell-based
BT-549 = assay: Growth inhibition of human BT549 cells at 10^-5 M incubated for 48 hrs by sulforhodamine B assay
Method in brief: (§1)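 Run in the NCI59 one-dose cell-line screen, with each compound tested at a single concentration of 1 × 10−5 M.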

T47D = assay: Growth inhibition of human T47D cells at 10^-5 M incubated for 48 hrs by sulforhodamine B assay
Method in brief: (§2)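 Tested at a single concentration of 1 × 10−5 M as part of the NCI59 cell-line one-dose screen.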

Hs-578T = assay: Growth inhibition of human Hs 578T cells at 10^-5 M incubated for 48 hrs by sulforhodamine B assay; method in brief: as §1
MCF7 = assay: Growth inhibition of human MCF7 cells at 10^-5 M incubated for 48 hrs by sulforhodamine B assay; method in brief: as §1
MDA-MB-231 = assay: Growth inhibition of human MDA-MB-231 cells at 10^-5 M incubated for 48 hrs by sulforhodamine B assay; method in brief: as §1
DU-145 = assay: Growth inhibition of human DU145 cells at 10^-5 M incubated for 48 hrs by sulforhodamine B assay; method in brief: as §1
UO-31 = assay: Growth inhibition of human UO31 cells at 10^-5 M incubated for 48 hrs by sulforhodamine B assay; method in brief: as §2
PC-3 = assay: Growth inhibition of human PC3 cells at 10^-5 M incubated for 48 hrs by sulforhodamine B assay; method in brief: as §1
SN12C = assay: Growth inhibition of human SN12C cells at 10^-5 M incubated for 48 hrs by sulforhodamine B assay; method in brief: as §1
TK-10 = assay: Growth inhibition of human TK10 cells at 10^-5 M incubated for 48 hrs by sulforhodamine B assay; method in brief: as §2
RXF 393 = assay: Growth inhibition of human RXF393 cells at 10^-5 M incubated for 48 hrs by sulforhodamine B assay; method in brief: as §1
ACHN = assay: Growth inhibition of human ACHN cells at 10^-5 M incubated for 48 hrs by sulforhodamine B assay; method in brief: as §1
CAKI-1 = assay: Growth inhibition of human Caki1 cells at 10^-5 M incubated for 48 hrs by sulforhodamine B assay; method in brief: as §1
A498 = assay: Growth inhibition of human A498 cells at 10^-5 M incubated for 48 hrs by sulforhodamine B assay; method in brief: as §1
786-0 = assay: Growth inhibition of human 786-0 cells at 10^-5 M incubated for 48 hrs by sulforhodamine B assay; method in brief: as §1
NCI/ADR-RES = assay: Growth inhibition of human NCI/ADR-RES cells at 10^-5 M incubated for 48 hrs by sulforhodamine B assay; method in brief: as §1
SK-OV-3 = assay: Growth inhibition of human SKOV3 cells at 10^-5 M incubated for 48 hrs by sulforhodamine B assay; method in brief: as §1
OVCAR-8 = assay: Growth inhibition of human OVCAR8 cells at 10^-5 M incubated for 48 hrs by sulforhodamine B assay; method in brief: as §1
OVCAR-4 = assay: Growth inhibition of human OVCAR4 cells at 10^-5 M incubated for 48 hrs by sulforhodamine B assay; method in brief: as §1
OVCAR-5 = assay: Growth inhibition of human OVCAR5 cells at 10^-5 M incubated for 48 hrs by sulforhodamine B assay; method in brief: as §1
IGROV-1 = assay: Growth inhibition of human IGROV1 cells at 10^-5 M incubated for 48 hrs by sulforhodamine B assay; method in brief: as §1
OVCAR-3 = assay: Growth inhibition of human OVCAR3 cells at 10^-5 M incubated for 48 hrs by sulforhodamine B assay; method in brief: as §1
UACC-62 = assay: Growth inhibition of human UACC62 cells at 10^-5 M incubated for 48 hrs by sulforhodamine B assay; method in brief: as §2
SK-MEL-5 = assay: Growth inhibition of human SK-MEL-5 cells at 10^-5 M incubated for 48 hrs by sulforhodamine B assay; method in brief: as §1
UACC-257 = assay: Growth inhibition of human UACC257 cells at 10^-5 M incubated for 48 hrs by sulforhodamine B assay; method in brief: as §2
SK-MEL-28 = assay: Growth inhibition of human SK-MEL-28 cells at 10^-5 M incubated for 48 hrs by sulforhodamine B assay; method in brief: as §1
MDA-MB-435 = assay: Growth inhibition of human MDA-MB-435 cells at 10^-5 M incubated for 48 hrs by sulforhodamine B assay; method in brief: as §1
SK-MEL-2 = assay: Growth inhibition of human SK-MEL-2 cells at 10^-5 M incubated for 48 hrs by sulforhodamine B assay; method in brief: as §1
M14 = assay: Growth inhibition of human M14 cells at 10^-5 M incubated for 48 hrs by sulforhodamine B assay; method in brief: as §1
U-251 = assay: Growth inhibition of human U251 cells at 10^-5 M incubated for 48 hrs by sulforhodamine B assay; method in brief: as §2
LOX IMVI = assay: Growth inhibition of human LOXIMVI cells at 10^-5 M incubated for 48 hrs by sulforhodamine B assay; method in brief: as §1
SNB-19 = assay: Growth inhibition of human SNB19 cells at 10^-5 M incubated for 48 hrs by sulforhodamine B assay; method in brief: as §1
SNB-75 = assay: Growth inhibition of human SNB75 cells at 10^-5 M incubated for 48 hrs by sulforhodamine B assay; method in brief: as §1
SF-539 = assay: Growth inhibition of human SF539 cells at 10^-5 M incubated for 48 hrs by sulforhodamine B assay; method in brief: as §1
SF-268 = assay: Growth inhibition of human SF268 cells at 10^-5 M incubated for 48 hrs by sulforhodamine B assay; method in brief: as §1
SF-295 = assay: Growth inhibition of human SF295 cells at 10^-5 M incubated for 48 hrs by sulforhodamine B assay; method in brief: as §1
SW-620 = assay: Growth inhibition of human SW620 cells at 10^-5 M incubated for 48 hrs by sulforhodamine B assay; method in brief: as §2
HT-29 = assay: Growth inhibition of human HT-29 cells at 10^-5 M incubated for 48 hrs by sulforhodamine B assay; method in brief: as §1
KM12 = assay: Growth inhibition of human KM12 cells at 10^-5 M incubated for 48 hrs by sulforhodamine B assay; method in brief: as §1
HCT-116 = assay: Growth inhibition of human HCT116 cells at 10^-5 M incubated for 48 hrs by sulforhodamine B assay; method in brief: as §1
HCT-15 = assay: Growth inhibition of human HCT15 cells at 10^-5 M incubated for 48 hrs by sulforhodamine B assay; method in brief: as §1
HCC 2998 = assay: Growth inhibition of human HCC2998 cells at 10^-5 M incubated for 48 hrs by sulforhodamine B assay; method in brief: as §1
NCI-H522 = assay: Growth inhibition of human NCI-H522 cells at 10^-5 M incubated for 48 hrs by sulforhodamine B assay; method in brief: as §1
COLO 205 = assay: Growth inhibition of human COLO205 cells at 10^-5 M incubated for 48 hrs by sulforhodamine B assay; method in brief: as §1
NCI-H460 = assay: Growth inhibition of human NCI-H460 cells at 10^-5 M incubated for 48 hrs by sulforhodamine B assay; method in brief: as §1
NCI-H23 = assay: Growth inhibition of human NCI-H23 cells at 10^-5 M incubated for 48 hrs by sulforhodamine B assay; method in brief: as §1
NCI-H322M = assay: Growth inhibition of human NCI-H322M cells at 10^-5 M incubated for 48 hrs by sulforhodamine B assay; method in brief: as §1
NCI-H226 = assay: Growth inhibition of human NCI-H226 cells at 10^-5 M incubated for 48 hrs by sulforhodamine B assay; method in brief: as §1
HOP-62 = assay: Growth inhibition of human HOP62 cells at 10^-5 M incubated for 48 hrs by sulforhodamine B assay; method in brief: as §1
HOP-92 = assay: Growth inhibition of human HOP92 cells at 10^-5 M incubated for 48 hrs by sulforhodamine B assay; method in brief: as §1
A549 = assay: Growth inhibition of human A549/ATCC cells at 10^-5 M incubated for 48 hrs by sulforhodamine B assay; method in brief: as §1
EKVX = assay: Growth inhibition of human EKVX cells at 10^-5 M incubated for 48 hrs by sulforhodamine B assay; method in brief: as §1
SR = assay: Growth inhibition of human SR cells at 10^-5 M incubated for 48 hrs by sulforhodamine B assay; method in brief: as §1
MOLT-4 = assay: Growth inhibition of human MOLT4 cells at 10^-5 M incubated for 48 hrs by sulforhodamine B assay; method in brief: as §1
RPMI-8226 = assay: Growth inhibition of human RPMI8226 cells at 10^-5 M incubated for 48 hrs by sulforhodamine B assay; method in brief: as §1
K562 = assay: Growth inhibition of human K562 cells at 10^-5 M incubated for 48 hrs by sulforhodamine B assay; method in brief: as §1
CCRF-CEM = assay: Growth inhibition of human CCRF-CEM cells at 10^-5 M incubated for 48 hrs by sulforhodamine B assay; method in brief: as §1
HL-60(TB) = assay: Growth inhibition of human HL-60(TB) cells at 10^-5 M incubated for 48 hrs by sulforhodamine B assay
Method in brief: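 Run in the NCI59 cell-line one-dose screen, with each compound tested at a single concentration of 1 × 10−5 M.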

Measured: growth inhibition (GI)

CC[C@H](C)C(=O)O[C@@H]1[C@@H]2[C@@H](OC(=O)C(C)C)[C@@]34O[C@]2(O)[C@@](C)([C@@H](CC(=O)OC)C1(C)C)[C@H]3CC[C@]1(C)C4=CC(=O)O[C@H]1C1=CC(O)OC1=O (stereo partly drawn)
inactive: all assays above
